Results: ChEMBL document CHEMBL3272172, “Inhibition of the activity of the luteinizing hormone-releasing hormone (LH-RH) by analogues with variations at positions 2, 3, and 6 and the carboxyl terminus” (J Med Chem, 1977)
Square brackets hold non-standard residues; d marks the D form. Peptide text beside a SMILES is read from it. pGlu = O=C1CC[C@@H](C(=O)O)N1

Columns and labels:
[1] = target: T1, Gonadotropin-releasing hormone receptor (Rattus norvegicus) (UniProt P30969); assay: Antagonist activity at LH-RH receptor in Sprague-Dawley rat pituitary gland assessed as change in LH-RH-induced luteinizing hormone release at 100 ug/ml preincubated for 2 hrs followed by LH-RH addition at 5th and 6th hr 5 mins post drug addition and measured every hour for 4 hrs by RIA
T1 sequence (whole entry): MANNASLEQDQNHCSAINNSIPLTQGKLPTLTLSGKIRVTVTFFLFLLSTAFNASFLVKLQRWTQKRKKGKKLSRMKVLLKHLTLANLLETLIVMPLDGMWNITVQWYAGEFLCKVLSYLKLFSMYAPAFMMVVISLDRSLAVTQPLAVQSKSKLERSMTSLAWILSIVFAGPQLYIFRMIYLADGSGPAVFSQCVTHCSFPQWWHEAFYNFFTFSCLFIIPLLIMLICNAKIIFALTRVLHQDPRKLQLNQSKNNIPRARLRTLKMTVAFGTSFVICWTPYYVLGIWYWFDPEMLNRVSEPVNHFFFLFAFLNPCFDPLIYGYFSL
Method in brief: (§1)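 Two pituitaries from 20-day-old female rats were incubated in 1 mL lactated Ringer's at 37 °C with shaking for 6 h, with medium replaced hourly. Analogue was added in hours 3–6. LH-RH at 0.3 ng/mL was added in hours 5–6, 5 min after the analogue. LH and FSH were measured by RIA against the LER-1240-2 or FSH standard and reported as Δ ng/mL ± SEM with p values.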

[2] = target: T1, Gonadotropin-releasing hormone receptor (Rattus norvegicus); assay: Agonist activity at LH-RH receptor in Sprague-Dawley rat pituitary gland assessed as change in follicle-stimulating hormone release at 100 ug/ml incubated for 4 hrs measured every hour for 4 hrs by RIA
Method in brief: (§2)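 Two pituitaries from 20-day-old female rats per beaker, in 1 mL lactated Ringer's at 37 °C with shaking, 6 h total. Medium was replaced hourly. After two preincubation hours the analogue was present alone in hours 3–6 (peptide in µg/mL of medium). LH and FSH were measured by RIA as ng of LH-LER-1240-2 or FSH standard, given as Δ ± SEM with p values.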

[3] = target: T1, Gonadotropin-releasing hormone receptor (Rattus norvegicus); assay: Antagonist activity at LH-RH receptor in Sprague-Dawley rat pituitary gland assessed as change in LH-RH-induced follicle-stimulating hormone release at 10 ug/ml preincubated for 2 hrs followed by LH-RH addition at 5th and 6th hr 5 mins post drug addition and measured every hour for 4 hrs by RIA; method in brief: as §1
[4] = target: T1, Gonadotropin-releasing hormone receptor (Rattus norvegicus); assay: Antagonist activity at LH-RH receptor in Sprague-Dawley rat pituitary gland assessed as change in LH-RH-induced luteinizing hormone release at 10 ug/ml preincubated for 2 hrs followed by LH-RH addition at 5th and 6th hr 5 mins post drug addition and measured every hour for 4 hrs by RIA; method in brief: as §1
[5] = target: T1, Gonadotropin-releasing hormone receptor (Rattus norvegicus); assay: Agonist activity at LH-RH receptor in Sprague-Dawley rat pituitary gland assessed as change in luteinizing hormone release at 100 ug/ml incubated for 4 hrs measured every hour for 4 hrs by RIA; method in brief: as §2
[6] = target: T1, Gonadotropin-releasing hormone receptor (Rattus norvegicus); assay: Antagonist activity at LH-RH receptor in Sprague-Dawley rat pituitary gland assessed as change in LH-RH-induced follicle-stimulating hormone release at 100 ug/ml preincubated for 2 hrs followed by LH-RH addition at 5th and 6th hr 5 mins post drug addition and measured every hour for 4 hrs by RIA; method in brief: as §1
[7] = target: T1, Gonadotropin-releasing hormone receptor (Rattus norvegicus); assay: Antagonist activity at LH-RH receptor in Sprague-Dawley rat pituitary gland assessed as change in LH-RH-induced luteinizing hormone release at 1 ug/ml preincubated for 2 hrs followed by LH-RH addition at 5th and 6th hr 5 mins post drug addition and measured every hour for 4 hrs by RIA; method in brief: as §1
[8] = target: T1, Gonadotropin-releasing hormone receptor (Rattus norvegicus); assay: Antagonist activity at LH-RH receptor in Sprague-Dawley rat pituitary gland assessed as change in LH-RH-induced follicle-stimulating hormone release at 1 ug/ml preincubated for 2 hrs followed by LH-RH addition at 5th and 6th hr 5 mins post drug addition and measured every hour for 4 hrs by RIA; method in brief: as §1

Activity [1] [ng/mL] | Activity [2] [ng/mL] | Activity [3] [ng/mL] | Activity [4] [ng/mL] | Activity [5] [ng/mL] | Activity [6] [ng/mL] | Activity [7] [ng/mL] | Activity [8] [ng/mL] | SMILES
90 | -367 | 6540 | 88 | -7 |  |  |  | CC(C)C[C@H](NC(=O)CNC(=O)[C@H](Cc1ccc(O)cc1)NC(=O)[C@H](CO)NC(=O)[C@H](CO)NC(=O)[C@H](CC(C)C)NC(=O)[C@@H]1CCC(=O)N1)C(=O)N[C@@H](CCCNC(=N)N)C(=O)N1CCC[C@H]1C(=O)NCC(N)=O ([pGlu]LSSYGLRPG-NH2)
185 | -1270 |  |  | 18 | 2300 |  |  | CC(C)C[C@H](NC(=O)CNC(=O)[C@H](Cc1ccc(O)cc1)NC(=O)[C@H](CO)NC(=O)[C@H](CC(N)=O)NC(=O)[C@H](CC(C)C)NC(=O)[C@@H]1CCC(=O)N1)C(=O)N[C@@H](CCCNC(=N)N)C(=O)N1CCC[C@H]1C(=O)NCC(N)=O ([pGlu]LNSYGLRPG-NH2)
180 | 699 | 3080 | 180 | 14 | 3230 |  |  | CC(C)C[C@H](NC(=O)CNC(=O)[C@H](Cc1ccc(O)cc1)NC(=O)[C@H](CO)NC(=O)[C@H](CC(C)C)NC(=O)[C@@H](NC(=O)[C@@H]1CCC(=O)N1)[C@@H](C)O)C(=O)N[C@@H](CCCNC(=N)N)C(=O)N1CCC[C@H]1C(=O)NCC(N)=O ([pGlu]TLSYGLRPG-NH2)

Continued, compound first:

SMILES | Activity [1] [ng/mL] | Activity [2] [ng/mL] | Activity [3] [ng/mL] | Activity [4] [ng/mL] | Activity [5] [ng/mL] | Activity [6] [ng/mL] | Activity [7] [ng/mL] | Activity [8] [ng/mL]
CCNC(=O)[C@@H]1CCCN1C(=O)[C@H](CCCNC(=N)N)NC(=O)[C@H](CC(C)C)NC(=O)[C@@H](C)NC(=O)[C@H](Cc1ccc(O)cc1)NC(=O)[C@H](CO)NC(=O)[C@H](C)NC(=O)[C@@H](NC(=O)[C@@H]1CCC(=O)N1)[C@@H](C)CC | 49 | 1020 |  |  | 42 | 1910 |  | 
CCNC(=O)[C@@H]1CCCN1C(=O)[C@H](CCCNC(=N)N)NC(=O)[C@H](CC(C)C)NC(=O)[C@@H](C)NC(=O)[C@H](Cc1ccc(O)cc1)NC(=O)[C@H](CO)NC(=O)[C@H](C)NC(=O)[C@H](CC)NC(=O)[C@@H]1CCC(=O)N1 | 62 | 184 | 2970 | 56 | -3 | 1780 | 157 | 2610
CC(C)C[C@H](NC(=O)[C@@H]1CCC(=O)N1)C(=O)N[C@@H](C)C(=O)N[C@@H](CO)C(=O)N[C@@H](Cc1ccc(O)cc1)C(=O)N[C@H](C)C(=O)N[C@@H](CC(C)C)C(=O)N[C@@H](CCCNC(=N)N)C(=O)N1CCC[C@H]1C(=O)NCC(N)=O | 115 | -351 | 8150 | 149 | 13 | 5850 | 230 | 7020
